Data on 12 compounds can be found in BindingDB's records for doi:10.1016/j.bmcl.2009.05.124 (Amgen, 2009).

One may read the IC50 as the concentration that gives 50% inhibition. Read a high IC50 as weaker potency.

Neuromedin-B receptor, sequence (P28336 whole entry): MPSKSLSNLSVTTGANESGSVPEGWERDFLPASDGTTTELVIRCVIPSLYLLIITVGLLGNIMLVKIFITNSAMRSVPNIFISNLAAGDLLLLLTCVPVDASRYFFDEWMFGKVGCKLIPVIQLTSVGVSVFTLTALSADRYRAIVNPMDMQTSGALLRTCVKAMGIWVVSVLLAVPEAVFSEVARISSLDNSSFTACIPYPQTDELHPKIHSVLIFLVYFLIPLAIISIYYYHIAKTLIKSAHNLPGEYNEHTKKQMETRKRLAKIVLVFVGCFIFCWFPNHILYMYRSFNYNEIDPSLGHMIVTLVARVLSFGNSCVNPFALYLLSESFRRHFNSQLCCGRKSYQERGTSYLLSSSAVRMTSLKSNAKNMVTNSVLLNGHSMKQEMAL

This assay addresses Neuromedin-B receptor (Homo sapiens, UniProt P28336). Put plainly: Displacement of [125I]-(D-Tyr0)NMB from human neuromedin B receptor transfected in HEK293 cells. Summed up:
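Whole-cell competition binding used 1 × 10⁶ HEK293 cells stably transfected with hNMBR, with 150 pM ¹²⁵I-[D-Tyr0]NMB (2200 Ci/mmol), in DMEM for 1 h at room temperature. Bound ligand was separated by filtration and total bound counts were measured. Day-to-day standard error was <30%; well-to-well variability was <10%.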
In general terms: In a radioligand displacement assay an active substance lowers the binding of a labelled ligand.
Compound `Cc1ccc2c(c1)NC(c1ccccc1Cl)C1C(=O)CC(C)(C)CC1=N2` (configuration not stated) [11-(2-chlorophenyl)-3,3,8-trimethyl-2,3,4,5,10,11-hexahydro-1H-dibenzo[b,e][1,4]diazepin-1-one] displayed an IC50 of 280 nM.

On to `Cc1ccc2c(c1)NC(c1ccccc1C(F)(F)F)C1C(=O)CC(C)(C)CC1=N2` (configuration not stated) [3,3,8-trimethyl-11-(2-(trifluoromethyl)phenyl)-2,3,4,5,10,11-hexahydro-1H-dibenzo[b,e][1,4]diazepin-1-one], for which the IC50 came to 250 nM. The IC50 values of the last two compounds are within 1.5-fold of each other.

As for `CC1(C)CC(=O)C2C(=Nc3ccc(O)cc3NC2c2c(F)cccc2Cl)C1` (configuration not stated) [11-(2-chloro-6-fluorophenyl)-8-hydroxy-3,3-dimethyl-2,3,4,5,10,11-hexahydro-1H-dibenzo[b,e][1,4]diazepin-1-one], the IC50 came out at 10000 nM.

Compound `CSc1ccccc1C1Nc2cc(C)ccc2N=C2CC3(CCCC3)CC(=O)C21` (configuration not stated) [8'-methyl-11'-(2-(methylthio)phenyl)-4',5',10',11'-tetrahydrospiro[cyclopentane-1,3'-dibenzo[b,e][1,4]diazepin]-1'(2'H)-one] displayed a 50% inhibitory concentration (IC50) of 250 nM.

With `Cc1ccc2c(c1)NC(c1c(F)cccc1Cl)C1C(=O)CCC1=N2` (configuration not stated) [10-(2-chloro-6-fluorophenyl)-7-methyl-2,3,9,10-tetrahydrobenzo[b]cyclopenta[e][1,4]diazepin-1(4H)-one], the concentration for half-maximal inhibition (IC50) is 10000 nM.

`CC1(C)CC(=O)C2C(=Nc3ccc(OC(F)(F)F)cc3NC2c2c(F)cccc2Cl)C1` (configuration not stated) [11-(2-chloro-6-fluorophenyl)-3,3-dimethyl-8-(trifluoromethoxy)-2,3,4,5,10,11-hexahydro-1H-dibenzo[b,e][1,4]diazepin-1-one] showed an IC50 of 1300 nM.

With `Cc1ccc2c(c1)NC(c1ccccc1F)C1C(=O)CC(C)(C)CC1=N2` (configuration not stated) [11-(2-fluorophenyl)-3,3,8-trimethyl-2,3,4,5,10,11-hexahydro-1H-dibenzo[b,e][1,4]diazepin-1-one], the IC50 was 1300 nM.

On to `CC1(C)CC(=O)C2C(=Nc3ccc(C#N)cc3NC2c2c(F)cccc2Cl)C1` (configuration not stated) [11-(2-chloro-6-fluorophenyl)-3,3-dimethyl-1-oxo-2,3,4,5,10,11-hexahydro-1H-dibenzo[b,e][1,4]diazepine-8-carbonitrile], for which the IC50 is 1300 nM.

The compound `CC1(C)CC(=O)C2C(=Nc3ccc(C(N)=O)cc3NC2c2c(F)cccc2Cl)C1` (configuration not stated) [11-(2-chloro-6-fluorophenyl)-3,3-dimethyl-1-oxo-2,3,4,5,10,11-hexahydro-1H-dibenzo[b,e][1,4]diazepine-8-carboxamide] had a 50% inhibitory concentration (IC50) of 10000 nM. Compared with the last compound, the IC50 is about 7.7-fold higher.

`CC1(C)CC(=O)C2C(=Nc3ccc(C(=O)O)cc3NC2c2c(F)cccc2Cl)C1` (configuration not stated) [11-(2-chloro-6-fluorophenyl)-3,3-dimethyl-1-oxo-2,3,4,5,10,11-hexahydro-1H-dibenzo[b,e][1,4]diazepine-8-carboxylic acid] gave an IC50 of 10000 nM. That is a double-digit micromolar value.

As for `Cc1ccc2c(c1)NC(c1c(F)cccc1Cl)C1C(=O)CC3(CCCC3)CC1=N2` (configuration not stated) [11'-(2-chloro-6-fluorophenyl)-8'-methyl-4',5',10',11'-tetrahydrospiro[cyclopentane-1,3'-dibenzo[b,e][1,4]diazepin]-1'(2'H)-one], the IC50 was 280 nM.

As for `Cc1ccc2c(c1)NC(c1ccccc1C(F)(F)F)C1C(=O)CC3(CCCC3)CC1=N2` (stereo not drawn) [(-)-8'-methyl-11'-(2-(trifluoromethyl)phenyl)-4',5',10',11'-tetrahydrospiro[cyclopentane-1,3'-dibenzo[b,e][1,4]diazepin]-1'(2'H)-one], the IC50 came out at 96 nM.
